Assay results published in ChEMBL document CHEMBL1147111, “In vitro and in vivo activities of synthetic trioxolanes against major human schistosome species” (Antimicrob Agents Chemother, 2007).
Activity calls are given as the source filed them. The rule behind the calls is not given here.

Legend:
Schistosoma mansoni [1] = test: Antischistosomal activity against NMRI mouse juvenile Schistosoma mansoni infection model assessed as number of cured mouse at 200 mg/kg, po after 28 days; assay type: functional, organism-based; set-up: dose 200 mg/kg
Summary of the method: (§1)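 Juvenile-infection model: mice carrying Liberian-strain S. mansoni got one oral dose at day 21 postinfection, as a suspension in 7% Tween 80/3% ethanol. There were 3–5 per group, plus untreated controls. Necropsy by exsanguination followed 28 days after treatment. Liver and mesenteric-vein worms were collected, sexed and counted. Total and female burden reductions were calculated versus controls, with Kruskal-Wallis testing.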

Schistosoma mansoni [2] = test: Antischistosomal activity against NMRI mouse juvenile Schistosoma mansoni infection model assessed as reduction of female worm burden at 200 mg/kg, po after 28 days; assay type: functional; set-up: scale not given: the % may be the effect or the level left; summary of the method: as §1
Schistosoma mansoni [3] = test: Antischistosomal activity against NMRI mouse juvenile Schistosoma mansoni infection model assessed as reduction of total worm burden at 200 mg/kg, po after 28 days; assay type: functional; set-up: scale not given: the % may be the effect or the level left; summary of the method: as §1
Schistosoma japonicum [4] = test: Antischistosomal activity against New Zealand rabbit adult Schistosoma japonicum infection model assessed as reduction of female worm burden at 15 mg/kg, po; assay type: functional; set-up: scale not given: the % may be the effect or the level left
Summary of the method: (§2)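 Rabbits were infected percutaneously with 200 S. japonicum (Anhui strain) cercariae via shaved abdominal skin. A single 15 mg/kg oral dose in Tween 80/ethanol suspension was given 35 days postinfection, with untreated controls. After sacrifice by blood letting, worms were perfused from hepatic and portomesenteric veins, sexed and counted. Cures and burden reductions were determined versus controls (Kruskal-Wallis).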

Schistosoma mansoni [5] = test: Antischistosomal activity against NMRI mouse adult Schistosoma mansoni infection model assessed as reduction of female worm burden at 400 mg/kg, po after 28 days; assay type: functional; set-up: scale not given: the % may be the effect or the level left
Summary of the method: (§3)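 Mice with a Liberian-strain S. mansoni infection were dosed at 49 days postinfection with a single oral dose of compound suspended in 7% Tween 80/3% ethanol. Groups held 3–5 animals, with untreated controls. At 28 days posttreatment, animals were killed by bleeding. Worms in liver and mesenteric veins were removed, sexed and counted. Reductions were calculated against controls and tested by Kruskal-Wallis.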

Schistosoma mansoni [6] = test: Antischistosomal activity against Syrian golden hamster adult Schistosoma mansoni infection model assessed as reduction of female worm burden at 200 mg/kg, po after 28 days; assay type: functional; set-up: scale not given: the % may be the effect or the level left
Summary of the method: (§4)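 Hamsters infected with Liberian-strain S. mansoni were treated once orally at 21 days (juvenile lines) or 49 days (adult lines) postinfection. Doses were 50, 100 or 200 mg/kg, in 7% Tween 80/3% ethanol suspension. Groups had 3–4 animals, with untreated controls. After 28 days, animals were bled out. Worms from liver and mesenteric veins were sexed and counted, and cures and burden reductions versus controls were recorded (Kruskal-Wallis).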

Schistosoma mansoni [7] = test: Antischistosomal activity against Syrian golden hamster adult Schistosoma mansoni infection model assessed as reduction of female worm burden at 50 mg/kg, po after 28 days; assay type: functional; set-up: scale not given: the % may be the effect or the level left; summary of the method: as §4
Schistosoma mansoni [8] = test: Antischistosomal activity against Syrian golden hamster juvenile Schistosoma mansoni infection model assessed as reduction of female worm burden at 200 mg/kg, po after 28 days; assay type: functional; set-up: scale not given: the % may be the effect or the level left; summary of the method: as §4
Schistosoma japonicum [9] = test: Antischistosomal activity against New Zealand rabbit adult Schistosoma japonicum infection model assessed as number of […] mg/kg, po; assay type: functional, organism-based; set-up: dose 15 mg/kg; summary of the method: as §2
Schistosoma mansoni [10] = test: Reduction of motor activity of Schistosoma mansoni at 20 ug/ml after 72 hrs; assay type: functional, organism-based
Summary of the method: (§5)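 Adult S. mansoni (Liberian strain, 49-day-old) were held two males and two females per well, in duplicate, in Hanks' balanced salt solution with 20% calf serum, 300 IU/ml penicillin and 300 μg/ml streptomycin. Drug was given at 20 μg/ml final from a 1 mg/ml stock in 60% DMSO; solvent control was 1.2% DMSO. Incubation was at 37°C in 5% CO2. Worms were scored under a dissecting microscope at 24, 48 and 72 h for death, motor activity and tegument.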

Schistosoma japonicum [11] = test: Antischistosomal activity against Syrian golden hamster adult Schistosoma japonicum infection model assessed as reduction of female worm burden at 200 mg/kg, po; assay type: functional; set-up: scale not given: the % may be the effect or the level left
Summary of the method: (§6)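 Hamsters received 100 S. japonicum (Anhui strain) cercariae through shaved abdominal skin. At 35 days postinfection, they were given a single 200 mg/kg oral dose in Tween 80/ethanol suspension, with untreated controls. Animals were killed by bleeding, and worms were recovered by perfusion of hepatic and portomesenteric veins. Worms were sexed and counted, and reductions were computed against controls (Kruskal-Wallis).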

Schistosoma mansoni [12] = test: Antischistosomal activity against Schistosoma mansoni assessed as worm death at 20 ug/ml after 72 hrs; assay type: functional, organism-based; summary of the method: as §5
Schistosoma mansoni [13] = test: Antischistosomal activity against Syrian golden hamster adult Schistosoma mansoni infection model assessed as reduction of female worm burden at 100 mg/kg, po after 28 days; assay type: functional; set-up: scale not given: the % may be the effect or the level left; summary of the method: as §4
Schistosoma mansoni [14] = test: Antischistosomal activity against Syrian golden hamster adult Schistosoma mansoni infection model assessed as number of cured mouse at 100 mg/kg, po after 28 days; assay type: functional, organism-based; set-up: dose 100 mg/kg; summary of the method: as §4
Schistosoma mansoni [15] = test: Antischistosomal activity against Syrian golden hamster juvenile Schistosoma mansoni infection model assessed as reduction of female worm burden at 50 mg/kg, po after 28 days; assay type: functional; set-up: scale not given: the % may be the effect or the level left; summary of the method: as §4
Schistosoma mansoni [16] = test: Antischistosomal activity against Syrian golden hamster adult Schistosoma mansoni infection model assessed as reduction of total worm burden at 100 mg/kg, po after 28 days; assay type: functional; set-up: scale not given: the % may be the effect or the level left; summary of the method: as §4
Schistosoma mansoni [17] = test: Tegumental alteration in Schistosoma mansoni at 20 ug/ml after 24 hrs; assay type: functional, organism-based; summary of the method: as §5
Schistosoma mansoni [18] = test: Antischistosomal activity against Syrian golden hamster juvenile Schistosoma mansoni infection model assessed as reduction of total worm burden at 100 mg/kg, po after 28 days; assay type: functional; set-up: scale not given: the % may be the effect or the level left; summary of the method: as §4
Schistosoma mansoni [19] = test: Antischistosomal activity against Syrian golden hamster adult Schistosoma mansoni infection model assessed as reduction of total worm burden at 50 mg/kg, po after 28 days; assay type: functional; set-up: scale not given: the % may be the effect or the level left; summary of the method: as §4
Schistosoma mansoni [20] = test: Antischistosomal activity against Syrian golden hamster adult Schistosoma mansoni infection model assessed as reduction of total worm burden at 200 mg/kg, po after 28 days; assay type: functional; set-up: scale not given: the % may be the effect or the level left; summary of the method: as §4
Schistosoma mansoni [21] = test: Antischistosomal activity against Schistosoma mansoni assessed as worm death at 20 ug/ml after 24 hrs; assay type: functional, organism-based; summary of the method: as §5
Schistosoma japonicum [22] = test: Antischistosomal activity against Syrian golden hamster adult Schistosoma japonicum infection model assessed as reduction of total worm burden at 200 mg/kg, po; assay type: functional; set-up: scale not given: the % may be the effect or the level left; summary of the method: as §6
Schistosoma mansoni [23] = test: Tegumental alteration in Schistosoma mansoni at 20 ug/ml after 48 hrs; assay type: functional, organism-based; summary of the method: as §5
Schistosoma mansoni [24] = test: Antischistosomal activity against Syrian golden hamster juvenile Schistosoma mansoni infection model assessed as number of cured mouse at 50 mg/kg, po after 28 days; assay type: functional, organism-based; set-up: dose 50 mg/kg; summary of the method: as §4
Schistosoma mansoni [25] = test: Antischistosomal activity against NMRI mouse adult Schistosoma mansoni infection model assessed as reduction of total worm burden at 400 mg/kg, po after 28 days; assay type: functional; set-up: scale not given: the % may be the effect or the level left; summary of the method: as §3
Schistosoma mansoni [26] = test: Antischistosomal activity against NMRI mouse adult Schistosoma mansoni infection model assessed as number of cured mouse at 400 mg/kg, po after 28 days; assay type: functional, organism-based; set-up: dose 400 mg/kg; summary of the method: as §3
Schistosoma mansoni [27] = test: Antischistosomal activity against Syrian golden hamster juvenile Schistosoma mansoni infection model assessed as number of cured mouse at 100 mg/kg, po after 28 days; assay type: functional, organism-based; set-up: dose 100 mg/kg; summary of the method: as §4
Schistosoma mansoni [28] = test: Antischistosomal activity against Syrian golden hamster adult Schistosoma mansoni infection model assessed as number of cured mouse at 200 mg/kg, po after 28 days; assay type: functional, organism-based; set-up: dose 200 mg/kg; summary of the method: as §4
Schistosoma mansoni [29] = test: Antischistosomal activity against Syrian golden hamster juvenile Schistosoma mansoni infection model assessed as number of cured mouse at 200 mg/kg, po after 28 days; assay type: functional, organism-based; set-up: dose 200 mg/kg; summary of the method: as §4
Schistosoma japonicum [30] = test: Antischistosomal activity against New Zealand rabbit adult Schistosoma japonicum infection model assessed as reduction of total worm burden at 15 mg/kg, po; assay type: functional; set-up: scale not given: the % may be the effect or the level left; summary of the method: as §2
Schistosoma mansoni [31] = test: Antischistosomal activity against Syrian golden hamster adult Schistosoma mansoni infection model assessed as number of cured mouse at 50 mg/kg, po after 28 days; assay type: functional, organism-based; set-up: dose 50 mg/kg; summary of the method: as §4
Schistosoma mansoni [32] = test: Antischistosomal activity against Schistosoma mansoni assessed as worm death at 20 ug/ml after 48 hrs; assay type: functional, organism-based; summary of the method: as §5
Schistosoma mansoni [33] = test: Antischistosomal activity against Syrian golden hamster juvenile Schistosoma mansoni infection model assessed as reduction of female worm burden at 100 mg/kg, po after 28 days; assay type: functional; set-up: scale not given: the % may be the effect or the level left; summary of the method: as §4
Schistosoma mansoni [34] = test: Reduction of motor activity of Schistosoma mansoni at 20 ug/ml after 24 hrs; assay type: functional, organism-based; summary of the method: as §5
Schistosoma mansoni [35] = test: Antischistosomal activity against Syrian golden hamster juvenile Schistosoma mansoni infection model assessed as reduction of total worm burden at 50 mg/kg, po after 28 days; assay type: functional; set-up: scale not given: the % may be the effect or the level left; summary of the method: as §4
Schistosoma mansoni [36] = test: Antischistosomal activity against Syrian golden hamster juvenile Schistosoma mansoni infection model assessed as reduction of total worm burden at 200 mg/kg, po after 28 days; assay type: functional; set-up: scale not given: the % may be the effect or the level left; summary of the method: as §4
Schistosoma mansoni [37] = test: Reduction of motor activity of Schistosoma mansoni at 20 ug/ml after 48 hrs; assay type: functional, organism-based; summary of the method: as §5
Schistosoma mansoni [38] = test: Tegumental alteration in Schistosoma mansoni at 20 ug/ml after 72 hrs; assay type: functional, organism-based; summary of the method: as §5

## C1CCC2(CC1)COC1(OO2)C2CC3CC(C2)CC1C3 (stereo not given)
Schistosoma mansoni [1]
  Activity: inactive
Schistosoma mansoni [2]
  Activity: 3.9%
Schistosoma mansoni [3]
  Activity: 5.4%

## C1CCC2(CC1)OCC1(O2)C2CC3CC(C2)CC1C3 (stereo not given)
Schistosoma mansoni [1]
  Activity: inactive
Schistosoma mansoni [2]
  Activity: 4.8%
Schistosoma mansoni [3]
  Activity: 2%

## C1CCC2(CC1)COC1(CCCCC1)OO2
Schistosoma mansoni [1]
  Activity: inactive
Schistosoma mansoni [2]
  Activity: 0%
Schistosoma mansoni [3]
  Activity: 0%

## C1CCC2(CC1)COC1(O2)C2CC3CC(C2)CC1C3 (stereo not given)
Schistosoma mansoni [1]
  Activity: inactive
Schistosoma mansoni [2]
  Activity: 0%
Schistosoma mansoni [3]
  Activity: 0%

## O=C(O)C[C@H]1CC[C@]2(CC1)OO[C@]1(O2)C2CC3CC(C2)CC1C3
Schistosoma japonicum [4]
  Activity: 42.3%
Schistosoma mansoni [5]
  Activity: 0%
Schistosoma mansoni [6]
  Activity: 93.2%
Schistosoma mansoni [7]
  Activity: 38.9%
Schistosoma mansoni [8]
  Activity: 75.1%
Schistosoma japonicum [9]
  Activity: inactive
Schistosoma mansoni [10]
  Activity: inactive
Schistosoma japonicum [11]
  Activity: 100%
Schistosoma mansoni [12]
  Activity: inactive
Schistosoma mansoni [13]
  Activity: 79.6%
Schistosoma mansoni [1]
  Activity: inactive
Schistosoma mansoni [14]
  Activity: inactive
Schistosoma mansoni [15]
  Activity: 67%
Schistosoma mansoni [16]
  Activity: 69.2%
Schistosoma mansoni [17]
  Activity: inactive
Schistosoma mansoni [2]
  Activity: 87.3%
Schistosoma mansoni [18]
  Activity: 83%
Schistosoma mansoni [19]
  Activity: 46.1%
Schistosoma mansoni [20]
  Activity: 85%
Schistosoma mansoni [21]
  Activity: inactive
Schistosoma japonicum [22]
  Activity: 94.2%
Schistosoma mansoni [23]
  Activity: inactive
Schistosoma mansoni [24]
  Activity: inactive
Schistosoma mansoni [25]
  Activity: 0%
Schistosoma mansoni [26]
  Activity: inactive
Schistosoma mansoni [27]
  Activity: inactive
Schistosoma mansoni [28]
  Activity: inactive
Schistosoma mansoni [29]
  Activity: inactive
Schistosoma japonicum [30]
  Activity: 40.7%
Schistosoma mansoni [31]
  Activity: inactive
Schistosoma mansoni [32]
  Activity: inactive
Schistosoma mansoni [3]
  Activity: 82%
Schistosoma mansoni [33]
  Activity: 78.3%
Schistosoma mansoni [34]
  Activity: inactive
Schistosoma mansoni [35]
  Activity: 73.4%
Schistosoma mansoni [36]
  Activity: 80.2%
Schistosoma mansoni [37]
  Activity: inactive
Schistosoma mansoni [38]
  Activity: inactive
